High-throughput results: PubChem BioAssay, several laboratories
Rows were chosen to be rich in hits. Some 2.6% of all compounds tested hit in one or more screens of this group.
MC4R barr agon = MC4R agonists recruiting beta-arrestin, primary screen, cell-based, luminescence, agonist arm of biased-ligand search | 360,000 tested, 0.98% active | AID 540308, 2011 | U2OS MC4R beta-arrestin complementation; percent of melanotan II response, DMSO zero | Melanocortin receptor 4 (Homo sapiens), P32245 | activation, % at 8.9 µM;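 active means activation above a per-plate cutoff, the mean activation of sample wells on that plate plus 3 SD, cut at about 8% in these data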
Target sequence (P32245 whole entry, looked up): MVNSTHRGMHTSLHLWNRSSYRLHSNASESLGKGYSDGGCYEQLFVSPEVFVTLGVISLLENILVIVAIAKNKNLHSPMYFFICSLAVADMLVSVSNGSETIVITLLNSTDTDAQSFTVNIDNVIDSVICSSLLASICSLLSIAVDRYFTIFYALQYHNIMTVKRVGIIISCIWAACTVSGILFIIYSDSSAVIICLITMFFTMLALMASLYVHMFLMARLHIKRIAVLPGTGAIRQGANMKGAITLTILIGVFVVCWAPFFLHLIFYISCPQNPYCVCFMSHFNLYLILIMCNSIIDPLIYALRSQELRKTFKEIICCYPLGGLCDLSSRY
ABCB6 inh MLPCN = ABCB6 transporter inhibitors, primary screen, K562-ABCB6 cells, flow cytometry, MLPCN library; K562-ABCB6 porphyrin accumulation, 1 h; hits give low values; fluorescence ratio to DMSO, % at 10 µM; 360,000 tested, 0.19% active; AID 602162, 2011;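 active means fluorescence ratio to DMSO below 75%, the collection mean minus 3 SD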;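 further: signal is porphyrin accumulated inside mitochondria; 100% equals median channel fluorescence of DMSO control wells; lower ratio means ABCB6 inhibition with less porphyrin fluorescence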
MC4R antag cAMP = MC4R antagonists of cAMP signaling, primary screen, cell-based, TR-FRET, antagonist arm of biased-ligand search; Melanocortin receptor 4 (Homo sapiens), P32245; MC4R-expressing cells, MTII-stimulated cAMP, LANCE TR-FRET; inhibition, % at 6.5 µM; 360,000 tested, 0.48% active;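 active means inhibition above its plate's cutoff, the mean of tested wells on that plate plus 3 SD, cut at about 29% in these data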;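 further: 0% = Melanotan II alone and 100% = Melanotan II plus saturating MCL0020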
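Material: U2OS-MC4R stable cell line | Reagent: Melanotan II challenge after compound preincubation | Doses: One concentration, 6.5 µM nominal | Incubation: 30-min compound preincubation, 1-h Melanotan II challenge, 1-h detection, room temperature | Signal: TR-FRET cAMP assay | Replicates: One well per compound, no replicates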
Granule exo inh = LAMP-1 surface exposure blockers, TALL-104 cells – cell-based, flow cytometry, MLPCN library, primary screen. TALL-104 LAMP-1 surface exposure; cells stimulated with thapsigargin and PMA. 360,000 tested, 0.66% active. inhibition, % at 10 µM;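 active means inhibition above about 55%, limit read from the data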
Tb MetRS inh = T. brucei MetRS inhibitors, primary screen, biochemical, luminescence; methionyl-tRNA synthetase (Trypanosoma brucei brucei); AID 624268, 2012; purified T. brucei MetRS, ATP depletion, Kinase-Glo luminescence; 360,000 tested, 0.4% active; inhibition, % at 11.9 µM;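 active means inhibition above a per-plate cutoff of the control wells' mean inhibition plus 3 SD, cut at about 5.5% in these data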;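 further: 0% = DMSO wells median and 100% = median of wells with control inhibitor compound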
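technique = Kinase-Glo luminescence, ATP depletion format | system = purified MetRS (methionyl-tRNA synthetase) enzyme from Trypanosoma brucei | timing = 15 min preincubation, 2 h reaction, all 25 °C | evaluation = percent inhibition versus plate control medians | dosing = single dose, 11.9 µM final nominal, 0.9% final DMSO | also added = substrates ATP, L-methionine and bulk Escherichia coli tRNA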
iPSC survival up = enhancers of single-cell hiPSC survival, primary screen, ATPlite luminescence. 100% = ROCK inhibitor wells, 0% = DMSO. survival enhancement, % at 20 µM. 360,000 tested, 0.044% active; in the data active means survival enhancement above about 18%;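 further: cells exposed to compounds for 16 hours before the ATP read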
* = called active by the depositor; . = no result shown.

SMILES	MC4R barr agon	ABCB6 inh MLPCN	MC4R antag cAMP	Granule exo inh	Tb MetRS inh	iPSC survival up
COc1cc2c(cc1OC)CN(CCC(C)c1ccc(Cl)cc1)CC2 (stereo unspecified)	3	94	3	65*	0	0
C#CC(=O)N(c1cccc(OC)c1)C(C(=O)NC1CCCC1)c1cccs1 (stereo unspecified)	8	101	35*	10	-1	-1
CC(C)n1c(=O)c2ccccc2n1Cc1cn(Cc2cccnc2)nn1	.	97	.	-2	0	0
Cc1ccc(C(=O)NCc2nnc(SCC(=O)Nc3sc4c(c3C#N)CCCC4)n2C)cc1	0	86	3	0	-1	4
Cc1ccc(OCC(=O)Nc2ccc(O)c(-c3nc4ccccc4o3)c2)cc1	8.6*	100	2	0	-1	1
CCCCCCCCCC[n+]1cccc2c3ccccc3ccc21	49*	97	-17	70*	4	-3
CC(=O)CCc1ccc(Oc2nc(-c3cccnc3)nc3ccccc23)cc1	-2	97	7	-5	-1	2
Cc1onc(-c2ccccc2)c1C(=O)OCCOc1ccc([N+](=O)[O-])cc1[N+](=O)[O-]	-1	92	7	38	-1	0
CCn1cc(C(=O)NC2CCCc3c2cnn3-c2cccc(C)c2C)cn1 (stereo unspecified)	-2	65*	0	3	0	0
CC(/C=C(\NC(=O)c1ccccc1)C(=O)N=Nc1c(O)[nH]c2ccc(C)cc12)=C\c1ccccc1	-1	73*	8	-1	-1	1
COc1cccc(-c2nnc(NC(=O)c3ccc(Cl)s3)o2)c1	-1	100	-8	2	-1	0
N#Cc1c(C#N)c(SSc2c(C#N)c(C#N)c(N)n2-c2ccccc2)n(-c2ccccc2)c1N	0	98	7	96*	0	0
O=C(Nc1cnn(Cc2ccc(F)cc2)c1)c1cc(-c2cccs2)on1	13*	97	-1	0	0	1
O=C1C(Cl)=C(Nc2ccc3cn[nH]c3c2)C(=O)c2ccccc21	-4	65*	-14	15	0	15
COC(=O)C1=C(N)Oc2cc(C)n(CC3CCCO3)c(=O)c2C1c1ccc(Cl)c(Cl)c1 (stereo unspecified)	-2	101	5	6	38*	1
COc1cccc(N=Cc2nc(-c3ccccc3)oc2OC(C)=O)c1	-1	96	3	64*	-1	0
O=c1[nH]c2ccccc2nc1NCc1ccccc1	2	103	-1	-6	0	0
COc1cc(C(=O)Nc2nc3ccc(S(C)(=O)=O)cc3s2)cc(OC)c1C	19*	93	7	2	0	0
O=C(NC(=S)Nc1cccc(O)c1)C1CCCCC1	0	78	11	62*	0	0
COc1cc(C(=O)Nc2nnc(Cc3ccccc3)s2)cc(OC)c1OC	-2	94	-2	-14	-1	0
O=C(CNC(=O)C1CCCCC1)OCC(=O)c1ccc(Br)cc1	-3	107	8	-7	0	0
CC(=O)Nc1ccc(S(=O)(=O)NCCSCc2ccc(Cl)cc2Cl)cc1	1	99	15	-2	13*	-3
O=[N+]([O-])c1c(Nc2ccccn2)cc(Cl)c2nonc12	-5	103	-8	97*	3	-1
O=C(CCCN1C(=O)S/C(=C\c2ccccc2)C1=O)NNC(=O)c1ccccc1O	8.4*	95	2	3	0	0
Cc1ccc(-c2nn3c(C)nnc3s2)cc1NC(=O)c1ccc(-c2ccc(Cl)cc2Cl)o1	1	89	6	3	-1	1
SMILES	MC4R barr agon	ABCB6 inh MLPCN	MC4R antag cAMP	Granule exo inh	Tb MetRS inh	iPSC survival up
COc1ccccc1CC(=O)Nc1ccc(-c2noc(COc3cccc(C)c3C)n2)cc1	-1	99	19	0	0	21*
O=C(N/N=C/c1ccc(C(F)(F)F)cc1)c1ccc(O)cc1	-3	92	-10	-6	-1	-1
CSCCC(NC(=O)COc1ccccc1)C(=O)NCc1cccs1 (stereo unspecified)	0	97	6	5	0	0
Cc1[nH]c2ccc(Br)cc2c(=O)c1CN1CCOCC1	-1	96	-4	0	35*	6
O=[N+]([O-])c1cc(C(F)(F)F)ccc1Sc1ccccn1	8.6*	102	-5	-2	-1	1
CC(C)CC(NC(=O)C(CO)NC(=O)C1CCC(=O)N1)C(N)=O (stereo unspecified)	1	99	15	-19	0	-2
COc1ccc(NC(=O)CSCc2cc(=O)n3nc(C4CC4)sc3n2)cc1	-3	94	3	2	0	-1
COc1ccc(/C=N/Nc2nc(C)c([N+](=O)[O-])c(N(C)c3ccccc3)n2)cc1OC	20*	101	2	-1	-1	-1
CC(=O)OCCN(C)c1cc(SC(C)C)c2nonc2c1[N+](=O)[O-]	-1	94	-3	9	-1	3
O=C(CCc1nc2ccccc2c(=O)[nH]1)Nc1nnc(SCc2ccccc2)s1	-2	98	-3	-4	0	0
Cc1cc(-c2n[nH]c(=S)n2/N=C/C=C/c2ccccc2)n[nH]1	-2	65*	0	0	0	1
Cc1ccc2nc(N(CCCN(C)C)C(=O)COc3ccc(Cl)cc3)sc2c1	8.8*	93	-5	10	0	0
O=C(/C=C/c1cccc([N+](=O)[O-])c1)c1ccc([N+](=O)[O-])o1	-3	105	30*	-2	0	13
Clc1ccc(-c2ccc(/C=N/Nc3cc(N4CCOCC4)nc(N4CCOCC4)n3)o2)cc1	4	107	-2	83*	-1	4
Cn1c(=O)[nH]c(=O)c2c1nc(SCCO)n2CC(O)COc1ccccc1 (stereo unspecified)	-2	99	21	-4	0	2
Cc1onc(-c2ccccc2Cl)c1C(=O)N1CCN(Cc2ccc3c(c2)OCO3)CC1	-2	100	0	-2	1	0
C[C@@H]1CN([C@H](C)CO)C(=O)CCCn2nncc2CO[C@H]1CN(C)C(=O)Cc1ccccc1	0	83	2	11	-1	-1
Oc1ccccc1CNc1ccc(Br)cn1	49*	103	-4	3	1	-3
NC(N)=NN=C(c1ccc(F)cc1)c1ccc(C(F)(F)F)cc1	-2	103	-16	57*	0	-2
